Results published in paper PMC3466390 (Biomaterials, 2012).
Entries after “also recorded” stand apart in the source; their conditions may differ.

What was measured:
S. aureus (ATCC 25923) = test: Antibacterial assay on hydrogel surfaces; format: cell-based, Staphylococcus aureus; settings: 0.5, 1, 1.5 and 2 wt% hydrogels, 10^5 CFU/dm^2, 24 h, 37°C, n=3
How it was run: (§1)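 Gels (0.5–2 wt%) formed in wells by mixing peptide stocks in sterile water 1:1 with BTP buffer (100 mM, 300 mM NaCl, pH 7.4). They were held 3 h at 37°C, then equilibrated overnight under BTP (50 mM, 150 mM NaCl, pH 7.4), and the buffer was removed. Bacteria were grown overnight on blood agar, applied at 10^4 CFU/mL in TSB, and incubated 24 h at 37°C, with bare plastic as control. After a TSB wash, OD625 of the overlying solution was corrected for dilution and scattering. % non-viable = [1 − OD surface/OD control]×100; triplicate.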

[1] = CD spectroscopy of folding and self-assembly; format: physicochemical
How it was run: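 Peptides were measured at 1 wt% in chilled water, or as chilled 2 wt% aqueous stock mixed 1:1 with BTP stock (100 mM, 300 mM NaCl, pH 7.4) and left to gel in the cell. Scans ran 200–260 nm at 37°C in a 0.1 mm quartz cell. Mean residue ellipticity was [θ] = (θobs/10lc)/r.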

[2] = tested on: human red blood cells (hRBCs); format: cell-based
E. coli (ATCC 25922) = test: Antibacterial assay on hydrogel surfaces; format: cell-based, Escherichia coli; settings: 0.5, 1, 1.5 and 2 wt% hydrogels, 10^5 CFU/dm^2, 24 h, 37°C, n=3
How it was run: as §1

[3] = Oscillatory rheology of hydrogels; format: physicochemical; settings: 1 wt% gel, 0.2% strain
How it was run: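 A 2 wt% peptide solution in chilled water was mixed with an equal volume of BTP (100 mM, 300 mM NaCl, pH 7.4). It was loaded on a 25 mm parallel plate at 5°C with a 0.5 mm gap, then ramped to 37°C over 100 s. G′ and G″ were followed by a 1 h time sweep at 6 rad/s and 0.2% strain. For recovery, 1000% strain was applied for 30 s at 6 rad/s, followed by a second 1 h sweep.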

P. aeruginosa = format: cell-based
S. aureus = test: Antibacterial assay in the presence of Ca2+; format: cell-based, Staphylococcus aureus; settings: 1 wt% hydrogel, 0, 0.1, 1, 10 and 20 mM Ca2+, 37°C, CFU count, n=3
E. coli [4] = test: Antibacterial assay in the presence of Ca2+; format: cell-based, Escherichia coli; settings: 1 wt% hydrogel, 0, 0.1, 1, 10 and 20 mM Ca2+, 37°C, CFU count, n=3
[5] = tested on: P. aeruginosa (ATCC 27853); test: Antibacterial assay on hydrogel surfaces; format: cell-based, Pseudomonas aeruginosa; settings: 10^5 CFU/dm^2, 24 h, 37°C, n=3
How it was run: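 Peptide stocks in sterile water were mixed 1:1 with BTP (100 mM, 300 mM NaCl, pH 7.4) to gel, held 3 h at 37°C, then equilibrated overnight under BTP (50 mM, 150 mM NaCl, pH 7.4), which was then removed. Blood-agar-grown bacteria (18-20 h) at 10⁴ CFU/mL in TSB were applied to the gel surface for 24 h at 37°C. OD625 was compared with bare polystyrene: % non-viable = [1 − OD surface/OD control]×100.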

E. coli [6] = test: Atomic force microscopy imaging of bacteria on gel; format: cell-based, Escherichia coli; settings: 2 wt% hydrogel, 2 h incubation, 37°C

Row | Substance | antibacterial activity of hydrogel surface against S. aureus, in words (S. aureus (ATCC 25923)) | folding/assembly state by CD ([1]; 1 wt% peptide in BTP buffer with NaCl, pH 7.4, 37°C) | folding/assembly state by CD ([1]; 1 wt% peptide in water, 37°C) | hemolytic activity [2] | hemolytic activity as a function of wt% [2] | antibacterial activity of hydrogel surface against E. coli, in words (E. coli (ATCC 25922)) | storage modulus (G') ([3]; 50 mM BTP, 150 mM NaCl, pH 7.4, 37°C, after 1 h, 6 rad/s) | recovery of initial mechanical rigidity after shear-thinning ([3]; 37°C, 1000% strain for 30 s, then 1 h at 6 rad/s) | live-dead result at the gel surface (cytostatic or cytotoxic) (P. aeruginosa) | live-dead result at the gel surface, short incubation, compared with 24 h (P. aeruginosa; 2 wt% hydrogel, 2 h incubation) | antibacterial activity (percent non-viable bacteria) in the presence of Ca2+ (S. aureus) | antibacterial activity (percent non-viable bacteria) in the presence of Ca2+ (E. coli [4]) | antibacterial activity of hydrogel surface against P. aeruginosa, in words ([5]; 0.5 wt% hydrogel) | antibacterial activity of hydrogel surface against P. aeruginosa, in words ([5]; 1.5 wt% hydrogel) | antibacterial activity of hydrogel surface against P. aeruginosa, in words ([5]; 2 wt% hydrogel) | morphology of E. coli on gel surface by AFM (E. coli [6])
1 | VRVRVRVRV^DPPTRVRVRVRV-NH2 [PEP8R] | capable of inhibiting both E. coli and S. aureus proliferation, irrespective of the peptide weight percentage used | folded and assembled into β-sheet structures | unfolded peptide | about 25% | decreases in a concentration dependent manner | capable of inhibiting both E. coli and S. aureus proliferation, irrespective of the peptide weight percentage used | – | – | – | – | – | – | – | – | – | –
2 | VKVRVRVRV^DPPTRVRVRVKV [PEP6R] | inhibit E. coli and S. aureus proliferation at all weight percentages | – | – | low hemolytic activity | – | inhibit E. coli and S. aureus proliferation at all weight percentages; also recorded: quantitatively kills E. coli at all weight percents tested | increase in mechanical rigidty | about 90% | cytotoxic | identical | progressively attenuated with increasing concentrations of Ca^2+ | progressively attenuated with increasing concentrations of Ca^2+ | only marginally active | extremely potent | extremely potent | membrane surface has collapsed and appears highly punctated
